Measurements taken from ChEMBL document CHEMBL3046864, “Synthesis and antifungal activity of a series of N-substituted [2-(2,4-dichlorophenyl)-3-(1,2,4-triazol-1-yl)]propylamines” (J Agric Food Chem, 2007).
Values after ≈ are worked out from the molar mass of the structure shown.

What follows are molecules tested on Fusarium graminearum (assay: Fungicidal activity against Fusarium graminearum assessed as inhibition of radial growth). Details: not given.
Assay type: functional, organism-based
Procedure, shortened: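 The Fusarium isolate came from the IPV collection and was kept on PDA. Radial growth was measured on PDA plates at 100–0.1 mg L-1. Percentage inhibition was taken from the mean difference between treated and control cultures. EC50 came from a probit plot of percentage inhibition against dose.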

SMILES	EC50 [µg/mL]
Clc1ccc(C(CN(C/C=C/c2ccccc2)C/C=C/c2ccccc2)Cn2cncn2)c(Cl)c1 (centres undefined)	> 100
CN(C)CC(Cn1cncn1)c1ccc(Cl)cc1Cl (centres undefined)	> 100
Clc1ccc(C(CNCc2ccccc2)Cn2cncn2)c(Cl)c1 (centres undefined)	> 100
Clc1ccc(C(CN(Cc2ccccc2)Cc2ccccc2)Cn2cncn2)c(Cl)c1 (centres undefined)	> 100
C=CCNCC(Cn1cncn1)c1ccc(Cl)cc1Cl (centres undefined)	> 100
CC(C)(C)c1ccc(CN(Cc2ccc(C(C)(C)C)cc2)CC(Cn2cncn2)c2ccc(Cl)cc2Cl)cc1 (centres undefined)	> 100
C#CCNCC(Cn1cncn1)c1ccc(Cl)cc1Cl (centres undefined)	> 100
NCC(Cn1cncn1)c1ccc(Cl)cc1Cl (centres undefined)	> 100
C=CCN(CC(Cn1cncn1)c1ccc(Cl)cc1Cl)C1CC1 (centres undefined)	55 (≈ 157 µM)

What follows are molecules tested on Ustilago maydis (assay: Fungicidal activity against Ustilago maydis ATCC 14826 assessed as inhibition of fungal cell count). Details: Mycosarcoma maydis.
Assay type: functional, organism-based
Procedure, shortened: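 U. maydis ATCC 14826 broth cultures were grown in Coursen and Sisler broth with compound. Growth was estimated by sporidial cell count at the end of treatment and expressed as % inhibition versus the untreated control.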

SMILES	EC50 [µg/mL]
Clc1ccc(C(CN(C/C=C/c2ccccc2)C/C=C/c2ccccc2)Cn2cncn2)c(Cl)c1 (centres undefined)	0.65 (≈ 1.29 µM)
CN(C)CC(Cn1cncn1)c1ccc(Cl)cc1Cl (centres undefined)	2.5 (≈ 8.36 µM)
Clc1ccc(C(CNCc2ccccc2)Cn2cncn2)c(Cl)c1 (centres undefined)	11.3 (≈ 31.3 µM)
Clc1ccc(C(CN(Cc2ccccc2)Cc2ccccc2)Cn2cncn2)c(Cl)c1 (centres undefined)	0.09 (≈ 0.199 µM)
C=CCNCC(Cn1cncn1)c1ccc(Cl)cc1Cl (centres undefined)	19.9 (≈ 63.9 µM)
CC(C)(C)c1ccc(CN(Cc2ccc(C(C)(C)C)cc2)CC(Cn2cncn2)c2ccc(Cl)cc2Cl)cc1 (centres undefined)	9 (≈ 16 µM)
C#CCNCC(Cn1cncn1)c1ccc(Cl)cc1Cl (centres undefined)	1.3 (≈ 4.2 µM)
NCC(Cn1cncn1)c1ccc(Cl)cc1Cl (centres undefined)	70.3 (≈ 259 µM)
C=CCN(CC(Cn1cncn1)c1ccc(Cl)cc1Cl)C1CC1 (centres undefined)	0.01 (≈ 0.0285 µM)

These molecules were tested on Botrytis cinerea (assay: Fungicidal activity against Botryotinia fuckeliana assessed as inhibition of radial growth). Details: not given.
Assay type: functional, organism-based
Procedure, shortened: (§1)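 Strains from the IPV collection were maintained on potato dextrose agar. Radial growth on PDA was measured at 100–0.1 mg L-1. % inhibition was taken from the mean difference between treated and control cultures relative to control. % inhibition was plotted on a probit scale against dose to give EC50.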

SMILES	EC50 [µg/mL]
Clc1ccc(C(CN(C/C=C/c2ccccc2)C/C=C/c2ccccc2)Cn2cncn2)c(Cl)c1 (centres undefined)	> 100
CN(C)CC(Cn1cncn1)c1ccc(Cl)cc1Cl (centres undefined)	75 (≈ 251 µM)
Clc1ccc(C(CNCc2ccccc2)Cn2cncn2)c(Cl)c1 (centres undefined)	> 100
Clc1ccc(C(CN(Cc2ccccc2)Cc2ccccc2)Cn2cncn2)c(Cl)c1 (centres undefined)	6 (≈ 13.3 µM)
C=CCNCC(Cn1cncn1)c1ccc(Cl)cc1Cl (centres undefined)	> 100
CC(C)(C)c1ccc(CN(Cc2ccc(C(C)(C)C)cc2)CC(Cn2cncn2)c2ccc(Cl)cc2Cl)cc1 (centres undefined)	> 100
C#CCNCC(Cn1cncn1)c1ccc(Cl)cc1Cl (centres undefined)	38 (≈ 123 µM)
NCC(Cn1cncn1)c1ccc(Cl)cc1Cl (centres undefined)	> 100
C=CCN(CC(Cn1cncn1)c1ccc(Cl)cc1Cl)C1CC1 (centres undefined)	4.4 (≈ 12.5 µM)

These molecules were tested on Oculimacula yallundae (assay: Fungicidal activity against Oculimacula yallundae assessed as inhibition of radial growth). Details: not given.
Assay type: functional, organism-based
Procedure, shortened: as §1

SMILES	EC50 [µg/mL]
Clc1ccc(C(CN(C/C=C/c2ccccc2)C/C=C/c2ccccc2)Cn2cncn2)c(Cl)c1 (centres undefined)	> 100
CN(C)CC(Cn1cncn1)c1ccc(Cl)cc1Cl (centres undefined)	6.5 (≈ 21.7 µM)
Clc1ccc(C(CNCc2ccccc2)Cn2cncn2)c(Cl)c1 (centres undefined)	23.4 (≈ 64.8 µM)
Clc1ccc(C(CN(Cc2ccccc2)Cc2ccccc2)Cn2cncn2)c(Cl)c1 (centres undefined)	17 (≈ 37.7 µM)
C=CCNCC(Cn1cncn1)c1ccc(Cl)cc1Cl (centres undefined)	91.3 (≈ 293 µM)
CC(C)(C)c1ccc(CN(Cc2ccc(C(C)(C)C)cc2)CC(Cn2cncn2)c2ccc(Cl)cc2Cl)cc1 (centres undefined)	> 100
C#CCNCC(Cn1cncn1)c1ccc(Cl)cc1Cl (centres undefined)	11 (≈ 35.6 µM)
NCC(Cn1cncn1)c1ccc(Cl)cc1Cl (centres undefined)	> 100
C=CCN(CC(Cn1cncn1)c1ccc(Cl)cc1Cl)C1CC1 (centres undefined)	0.8 (≈ 2.28 µM)

These molecules were tested on Pyrenophora teres (assay: Fungicidal activity against Pyrenophora teres assessed as inhibition of radial growth). Details: not given.
Assay type: functional, organism-based
Procedure, shortened: as §1

SMILES	EC50 [µg/mL]
Clc1ccc(C(CN(C/C=C/c2ccccc2)C/C=C/c2ccccc2)Cn2cncn2)c(Cl)c1 (centres undefined)	6 (≈ 11.9 µM)
CN(C)CC(Cn1cncn1)c1ccc(Cl)cc1Cl (centres undefined)	42 (≈ 140 µM)
Clc1ccc(C(CNCc2ccccc2)Cn2cncn2)c(Cl)c1 (centres undefined)	30.3 (≈ 83.9 µM)
Clc1ccc(C(CN(Cc2ccccc2)Cc2ccccc2)Cn2cncn2)c(Cl)c1 (centres undefined)	1.9 (≈ 4.21 µM)
C=CCNCC(Cn1cncn1)c1ccc(Cl)cc1Cl (centres undefined)	> 100
CC(C)(C)c1ccc(CN(Cc2ccc(C(C)(C)C)cc2)CC(Cn2cncn2)c2ccc(Cl)cc2Cl)cc1 (centres undefined)	> 100
C#CCNCC(Cn1cncn1)c1ccc(Cl)cc1Cl (centres undefined)	38 (≈ 123 µM)
NCC(Cn1cncn1)c1ccc(Cl)cc1Cl (centres undefined)	> 100
C=CCN(CC(Cn1cncn1)c1ccc(Cl)cc1Cl)C1CC1 (centres undefined)	3.2 (≈ 9.11 µM)

These molecules were tested on Cercospora beticola (assay: Fungicidal activity against Cercospora beticola assessed as inhibition of radial growth). Details: not given.
Assay type: functional, organism-based
Procedure, shortened: as §1

SMILES	EC50 [µg/mL]
Clc1ccc(C(CN(C/C=C/c2ccccc2)C/C=C/c2ccccc2)Cn2cncn2)c(Cl)c1 (centres undefined)	12.5 (≈ 24.8 µM)
CN(C)CC(Cn1cncn1)c1ccc(Cl)cc1Cl (centres undefined)	8 (≈ 26.7 µM)
Clc1ccc(C(CNCc2ccccc2)Cn2cncn2)c(Cl)c1 (centres undefined)	2.7 (≈ 7.47 µM)
Clc1ccc(C(CN(Cc2ccccc2)Cc2ccccc2)Cn2cncn2)c(Cl)c1 (centres undefined)	4 (≈ 8.86 µM)
C=CCNCC(Cn1cncn1)c1ccc(Cl)cc1Cl (centres undefined)	31.7 (≈ 102 µM)
CC(C)(C)c1ccc(CN(Cc2ccc(C(C)(C)C)cc2)CC(Cn2cncn2)c2ccc(Cl)cc2Cl)cc1 (centres undefined)	7 (≈ 12.4 µM)
C#CCNCC(Cn1cncn1)c1ccc(Cl)cc1Cl (centres undefined)	4 (≈ 12.9 µM)
NCC(Cn1cncn1)c1ccc(Cl)cc1Cl (centres undefined)	> 100
C=CCN(CC(Cn1cncn1)c1ccc(Cl)cc1Cl)C1CC1 (centres undefined)	0.2 (≈ 0.569 µM)
